TAAR1 ag: human TAAR1 agonists, primary screen, Fluo-8 calcium fluorescence, CHO RD-HGA16 cells; Trace amine-associated receptor 1 (Homo sapiens), Q96RJ0; vehicle wells 0%, saturating PEA agonist 100%; activation, % at 3 µM; 360,000 compounds, 0.99% hits;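 active = activation above the mean activation of all test compounds in the run plus 3 SD, cut at about 38% in these data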
Target sequence (Q96RJ0 whole entry, looked up): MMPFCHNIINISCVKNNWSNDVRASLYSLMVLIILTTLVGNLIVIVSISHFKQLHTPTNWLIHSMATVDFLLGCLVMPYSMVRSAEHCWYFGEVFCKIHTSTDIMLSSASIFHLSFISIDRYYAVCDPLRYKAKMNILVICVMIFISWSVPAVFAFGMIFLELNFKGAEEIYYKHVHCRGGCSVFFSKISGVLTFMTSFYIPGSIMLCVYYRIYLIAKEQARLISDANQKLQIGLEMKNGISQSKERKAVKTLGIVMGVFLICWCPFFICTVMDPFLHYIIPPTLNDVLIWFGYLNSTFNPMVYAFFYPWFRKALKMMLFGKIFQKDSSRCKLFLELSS
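Assay system: CHO-derived RD-HGA16 cells with stable Gα16 and human TAAR1; timing: 17-24 h seeding, 75 min 37 °C dye, 30 min RT; read-out: % activation from peak over basal fluorescence ratio, DMSO-to-PEA scaled; measured by: kinetic Fluo-8 calcium fluorescence; benchmarks: low control DMSO, high control PEA (EC100); doses: 3 µM single concentration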
OXTR potentiate: human OXTR potentiators, primary screen, fluorescence, CHO-OTR cells, Fluo-8 calcium | Oxytocin receptor (Homo sapiens), P30559 | Fluo-8 calcium fluorescence, potentiator mode; 0% = oxytocin EC15, 100% = EC100 | activation, % at 3 µM | 320,000 compounds, 0.061% hits;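 active = activation above that plate's cutoff, the mean activation of tested compounds plus 3 SD, cut at about 6.6% in these data, passing the limit was not always enough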;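 also: 100% uses oxytocin at 75 nM as the full agonist control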
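System: human OTR in CHO cells / Also added: sub-maximal oxytocin, roughly EC15 / Control set: EC15 oxytocin low, 75 nM oxytocin high / Schedule: 6 min compound pre-incubation at room temperature, 100 s kinetic read / Compound: single-point 3.0 µM / Replication: singlicate / Technique: Fluo-8 calcium dye fluorescence / Read-out basis: % activation of max/min ratio relative to oxytocin controls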
TAAR1 antagonist: human TAAR1 antagonists, primary screen, Fluo-8 calcium fluorescence, CHO RD-HGA16 cells; Trace amine-associated receptor 1 (Homo sapiens), Q96RJ0; antagonist; inhibition, % at 3 µM; 360,000 compounds, 1.5% hits;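 active = inhibition above a per-plate cutoff, the mean inhibition of test compounds on that plate plus 3 SD, cut at about 49% in these data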;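 also: 0% = DMSO plus EC80 beta-PEA response and 100% = DMSO alone without agonist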
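test system = CHO RD-HGA16 cells bearing hTAAR1 | replication = singlicate | controls = DMSO-only wells and EC80 β-PEA-stimulated wells | reagent = EC80 β-phenethylamine stimulus | read-out basis = percent inhibition of PEA-evoked calcium signal, max/basal emission ratio | schedule = seeding 17-24 h prior, 75-min 37 °C, 30-min RT dye loading | signal = kinetic Fluo-8 calcium fluorescence measurement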
V1R ag counter: agonists of human V1a receptor, primary screen, counter-screen for OXTR agonist project, fluorescence, CHO-V1R cells. Vasopressin V1a receptor (Homo sapiens), P37288. Fluo-8 calcium fluorescence, agonist mode; 0% DMSO, 100% 3 nM vasopressin. activation, % at 3 µM. 320,000 compounds, 0.25% hits. AID 2797, 2010;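 active = activation above the mean activation of all tested compounds plus 3 SD, per screening run, cut at about 20% in these data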;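 also: signal is peak over basal fluorescence ratio across a 100 second FLIPR read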
Target sequence (P37288 whole entry, looked up): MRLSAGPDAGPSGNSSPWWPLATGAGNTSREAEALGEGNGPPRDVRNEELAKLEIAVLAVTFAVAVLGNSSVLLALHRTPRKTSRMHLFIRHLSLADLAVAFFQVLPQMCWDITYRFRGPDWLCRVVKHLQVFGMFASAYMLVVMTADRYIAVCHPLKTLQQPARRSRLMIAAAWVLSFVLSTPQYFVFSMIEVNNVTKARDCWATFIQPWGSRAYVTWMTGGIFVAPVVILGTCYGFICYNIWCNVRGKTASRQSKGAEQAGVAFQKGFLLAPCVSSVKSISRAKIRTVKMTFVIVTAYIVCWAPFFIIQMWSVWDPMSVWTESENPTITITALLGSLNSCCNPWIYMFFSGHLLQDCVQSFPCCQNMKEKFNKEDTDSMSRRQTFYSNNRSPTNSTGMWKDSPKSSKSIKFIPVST
OXTR agonist: human OXTR agonists, primary screen, fluorescence, CHO-OTR cells, Fluo-8 calcium; Fluo-8 calcium fluorescence; normalized: DMSO 0%, oxytocin 100%; activation, % at 3 µM; 320,000 compounds, 0.32% hits; AID 2435, 2010;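 active = activation above the mean of all tested compounds plus 3 SD, cutoff set per screening run, cut at about 20% in these data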;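 also: peak over basal fluorescence ratio from a 100 s FLIPR kinetic read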
TAAR1 ag confirm: human TAAR1 agonists, retest of hits, confirmation, Fluo-8 calcium fluorescence, CHO RD-HGA16 cells. shares compounds with TAAR1 ag. scaled: DMSO 0%, maximal phenethylamine 100%. activation, % at 3 µM. 2,400 compounds, 82% hits. AID 651783, 2012;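 active = activation above a cutoff set at the run's mean compound activation plus 3 SD, cut at about 39% in these data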
Ga16 ag counter: nonselective calcium mobilization agonists, CHO-Ga16 cells, counter-screen for hTAAR1 agonist project, cell-based, fluorescence, CHO-Ga16 parental line | Fluo-8 calcium fluorescence; normalized to maximal ATP response, DMSO zero | 2,400 compounds, 50% hits | activation, % at 3 µM | shares compounds with TAAR1 ag;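 active = activation above the run cutoff, the mean activation over all tested wells plus 3 SD, cut at about 12% in these data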;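 also: 0% = DMSO wells and 100% = maximal ATP response on the peak over basal ratio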
TAAR1 desensitize: TAAR1 desensitization by agonist hits, confirmation, counter-screen for TAAR1 agonist project, cell-based, fluorescence, tachyphylaxis | 2,400 compounds, 46% hits | inhibition, % at 3 µM | CHO RD-HGA16 hTAAR1, Fluo-8 calcium, beta-PEA response inhibition | shares compounds with TAAR1 ag | AID 651951, 2012;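 active = inhibition above the run cutoff, the mean inhibition of all test compounds plus 3 SD, cut at about 49% in these data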;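 also: beta-PEA stimulus applied at its EC80; loss of beta-PEA calcium signal after compound pretreatment read as receptor desensitization; 0% = DMSO with beta-PEA at EC80 and 100% = DMSO alone without agonist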
Ga16 antag count: inhibition of ATP-evoked calcium response in CHO-Ga16 cells, counter-screen for TAAR1 agonist project, cell-based, fluorescence; shares compounds with TAAR1 ag; CHO-Ga16 ATP-induced calcium, Fluo-8 fluorescence; inhibition, % at 3 µM; 2,400 compounds, 39% hits;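 active = inhibition above the plate's mean compound inhibition plus 3 SD, computed per plate, cut at about 22% in these data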;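 also: 0% = EC80 ATP with DMSO and 100% = DMSO wells without ATP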
Numbers without * were called inactive; . = not tested or not shown; ! = not active in a repeat. Only some compounds are listed: those with a hit (about 2.3% of all), similar ones and a draw of the others.

SMILES	TAAR1 ag	OXTR potentiate	TAAR1 antagonist	V1R ag counter	OXTR agonist	TAAR1 ag confirm	Ga16 ag counter	TAAR1 desensitize	Ga16 antag count
COc1ccc(CS(=O)(=O)CC(C)(O)c2ccc(Cl)cc2)cc1 (stereo not given)	-2	-11	3	0	-2	.	.	.	.
Cc1cccc(OCC(=O)N(Cc2cccs2)C2CCS(=O)(=O)C2)c1C (stereo not given)	15	-2	-3	1	0	.	.	.	.
COc1ccc(CN(C)CCCn2cnc3c(SC)ncnc32)cc1OC	2	.	-14	.	.	.	.	.	.
CCNC(=O)c1cc2c(c(-c3cccc(-c4cncnc4)c3)n1)[C@@H](CCO)N(C(C)=O)C2	2	.	-23	.	.	.	.	.	.
c1ccc2c3c([nH]c2c1)CCNC3	82*	-19	81*	0	0	103*	0	93*	2
CCCC(C)NC(=S)NC(=O)c1cc(S(=O)(=O)N2CCOCC2)ccc1C (stereo not given)	6	-10	-2	3	0	.	.	.	.
O=C(O)c1ccc(N/N=C/C(Br)=C/c2ccccc2)cc1	122*	-5	60*	5	5	33	19*	34	21
COc1ccc(-c2cc(C(=O)N3CCN(c4ccccc4F)CC3)c3ccccc3n2)c(OC)c1	7	1	33	1	0	.	.	.	.
CN(C)c1ccc(NC(=O)CSc2nnc(C3CCCCC3)n2N)cc1	1	-8	-16	0	0	.	.	.	.
O=C(Nc1ccc(F)cc1)Nc1ccc(Oc2ncnc3cc(Cl)ccc23)nc1	56*	0	29	0	1	75*	1	81*	6
COc1ccc(C2C(C(N)=O)=C(C)Nc3nc(-c4ccccc4)nn32)cc1OC (stereo not given)	0	-1	-16	0	0	.	.	.	.
Cc1nc(N)c(C#N)c(-c2ccccc2Cl)c1C	73*	-7	-8	6	3	66*	44*	6	9
Cc1cc(C(=O)N/N=C/c2cc(Br)ccc2OC(=O)c2ccccc2Cl)n[nH]1	3	-3	34	1	0	.	.	.	.
COc1ccc(NC(=O)N2CCN(c3cccc(C(F)(F)F)c3)CC2)cc1	89*	-10	94*	8	9	8	11	21	24*
CCCNC(=O)Cn1sc2nc(C)cc(C)c2c1=O	52*	-6	-13	3	3	37	21*	24	18
CO/N=C/C1C(=O)NN=C1c1ccccc1 (stereo not given)	10	-12	-8	-1	0	.	.	.	.
CCCCn1c(Nc2ccccc2)nc2ccccc21	45*	-5	6	-1	-2	3	0	5	7
Nc1nc(SCC(=O)N2CCc3ccccc3C2)[nH]c(=O)c1-c1ccccc1	92*	0	90*	-1	0	107*	22*	95*	-4
C=CC[C@H](CC(=O)NCCO)C(=O)NC[C@H](OC(=O)[C@@H](CC=C)Cc1ccc(F)cc1)c1ccccc1	9	-4	29	0	-1	.	.	.	.
O=C(Cc1ccccc1)NC(=S)Nc1cccc(C(F)(F)F)c1	55*	-11	43	12	8	33	15*	38	18
Oc1ccc(C2CNCCc3c2cc(O)c(O)c3Cl)cc1 (stereo not given)	62*!	-1	13	1	1	81*	0	76*	10
Cc1ccccc1NC(=O)CN1C(=O)COc2ccc(S(=O)(=O)N3CCCC3)cc21	1	-5	-10	0	0	.	.	.	.
O=C(CSC1=NS(=O)(=O)c2cc(F)ccc2N1)NCCc1ccccc1	101*	3	81*	1	2	105*	1	94*	6
COc1ccc(C2(CNC(=O)c3cc(OC)c(OC)c(OC)c3)CCCC2)cc1OC	2	.	-40	.	.	.	.	.	.
O=C(c1ccco1)N1CCN(c2ccc([N+](=O)[O-])cc2Cl)CC1	2	-8	-21	3	6	.	.	.	.
SMILES	TAAR1 ag	OXTR potentiate	TAAR1 antagonist	V1R ag counter	OXTR agonist	TAAR1 ag confirm	Ga16 ag counter	TAAR1 desensitize	Ga16 antag count
O=C(OCc1nc2ccccc2s1)C1CCN(C2=NS(=O)(=O)c3ccccc32)CC1	17	-9	17	10	16	.	.	.	.
O=C(Nc1nc2c(Cl)ccc(Cl)c2s1)c1ccco1	114*	-8	70*	1	8	107*	89*	92*	62*
O=C(NC1CC1)C1=C[C@@H](c2ccc(Br)cc2)C[C@@H](OCCCCO)O1	0	-7	9	0	-1	.	.	.	.
CC1=C(C(N)=O)C(c2ccccn2)n2nc(-c3ccccc3Cl)nc2N1 (stereo not given)	0	.	-29	.	.	.	.	.	.
CCNC(=O)C1(C)CCN(C(=O)c2ccc(C(F)(F)F)cc2)C1 (stereo not given)	1	.	10	.	.	.	.	.	.
Cc1ccccc1C(=O)NNC(=S)NC(=O)c1cccs1	128*	-9	65*	65*	36*	67*	69*	29	30*
CCNc1ccc2noc3c2c1C(=O)c1ccccc1-3	318*	-11	90*	78*	110*	114*	127*	66*	66*
O=C(OCc1nnn(Cc2ccccc2)c1-c1c(COC(=O)c2ccccc2)nnn1Cc1ccccc1)c1ccccc1	.	-7	.	4	3	.	.	.	.
O=C(Cn1nnc(N2CCCC2)n1)N/N=C/c1ccc(Cl)cc1	58*	-4	-4	3	7	85*	5	28	2
CCOC(=O)c1cn(C2CC2)c2c(F)c(F)c(F)cc2c1=O	49*	-4	-20	-1	-1	0	-1	3	2
Cn1c(/C(C#N)=C(\O)CN2CCN(Cc3ccccc3)CC2)nc2ccccc21	2	-6	-22	1	-1	.	.	.	.
